Source: the array DNA melting data of Ke et al. (doi:10.1101/2024.01.08.574731)

Tests used:
[1] = folding enthalpy; higher = less favourable; fluorescence melt of hairpins on a sequencing array, two-state fit; conditions: sodium 0.088 M
Method in brief: (§1)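 Melting temperature and folding enthalpy were obtained by bootstrapped two-state fitting. Fits used Cy3 fluorescence of library hairpins with annealed Cy3 and quencher oligos on a sequenced MiSeq flow cell, imaged in 50 mM Na-HEPES pH 8.0, 25 mM NaCl in 2.5 °C steps up to 60 °C and normalised to pre-quench Cy3 and control constructs. Four replicates were combined by inverse-variance weighting, and fitted temperatures were raised by 9.35 °C to match UV melts.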

[2] = melting temperature; fluorescence melt of hairpins on a sequencing array, two-state fit, raised by 9.35 °C to match UV melts; conditions: sodium 0.088 M
Method in brief: as §1

Sequence | folding enthalpy [1] | Tm [2]
GACTATGAAAATAGTC ((((((....)))))) | -32.8 kcal/mol | 49.5 °C
GATCGATTTCTCGATC ((((((....)))))) | -36.4 kcal/mol | 52.5 °C
GCTATCTCGAAAGAGAGC (((..(((....)))))) | -16.7 kcal/mol | 37.2 °C
GAAGTCGGAAACGGCTTC ((((.((....)).)))) | -39.7 kcal/mol | 54.5 °C
GCTATGCGAAAGCAACGC ((..(((....)))..)) | -10.5 kcal/mol | 39.1 °C
GAACCGGGAAACTGGTTC (((((.(....).))))) | -41.7 kcal/mol | 51.4 °C
GTGGGACCGAAAGGTCAC (((..(((....)))))) | -19.5 kcal/mol | 64.2 °C
GATGGAGGAAACTCTATC (((.(((....))).))) | -24.4 kcal/mol | 37.8 °C
CGGGACGGAAACGTGCCG (((.(((....))).))) | -19.1 kcal/mol | 60.3 °C
GTGCTTCGAAAGAAACAC (((.(((....))).))) | -36 kcal/mol | 45.6 °C
GCGGGGCGAAAGCTGCGC (((..((....))..))) | -27.2 kcal/mol | 65.6 °C
GCGGAGTCGAAAGACCGC (((..(((....)))))) | -38 kcal/mol | 53.7 °C
GATCCTATGGAGGATC ((((((....)))))) | -35.2 kcal/mol | 50.6 °C
GATCCTCGGTAGGATC ((((((....)))))) | -26.9 kcal/mol | 50.9 °C
GAGGAAGGAAACCTCCTC (((((.(....).))))) | -25.9 kcal/mol | 36.6 °C
GAACTCCGAAAGGATTTC (((.(((....))).))) | -23.5 kcal/mol | 35.2 °C
CGTTTGCGGAAACGCACG (((..(((....)))))) | -10.4 kcal/mol | 39.8 °C
GCTGTGGGAAACTACGGC ((.((.(....).)).)) | -31.6 kcal/mol | 42.6 °C
GAGACTGAAAAGTCTC ((((((....)))))) | -35.9 kcal/mol | 57.5 °C
GTGGTGCCGAAAGGCCAC (((..(((....)))))) | -12.8 kcal/mol | 48 °C
GGTCGAGGAAACTTGACC ((((.((....)).)))) | -32 kcal/mol | 51.9 °C
GAAAAAGAAATTTTTC ((((((....)))))) | -14.6 kcal/mol | 28.1 °C
GGCTATGGAAACATGGCC (((.(((....))).))) | -53.7 kcal/mol | 53.2 °C
GCTCGCGAAAGCGATAGC ((((((....)))..))) | -14.4 kcal/mol | 50.3 °C

Sequence | folding enthalpy [1] | Tm [2]
GTCGGATCGAAAGATGAC (((..(((....)))))) | -16.7 kcal/mol | 31.7 °C
GCGTTGAGACGC ((((....)))) | -29.7 kcal/mol | 56.6 °C
GCCTCGCGAAAGCTCGGC (((..((....))..))) | -26.6 kcal/mol | 46.4 °C
GAAGTTGGAAACGATTTC (((.(.(....).).))) | -20.9 kcal/mol | 36.7 °C
GACTGCGGAAACGCAGCC (.(((((....))))).) | -11.2 kcal/mol | 52 °C
GTTCAGGGAAACCTGAGC (.(((((....))))).) | -22.5 kcal/mol | 46.6 °C
GGGTCGGGAAACTGGCCC (((.(.(....).).))) | -35.8 kcal/mol | 50.6 °C
GTCTACGCGAAAGCGGAC (((..(((....)))))) | -12.7 kcal/mol | 41.3 °C
GATCTTAGGCAAGATC ((((((....)))))) | -27.9 kcal/mol | 42.8 °C
GATCGCTTGTGCGATC ((((((....)))))) | -21.5 kcal/mol | 68 °C
GATGCCGGAAACGGTGTC ((..(((....)))..)) | -24.3 kcal/mol | 47.8 °C
GATGCAGGAAACTGCGTC ((.((((....)))).)) | -44.7 kcal/mol | 52.5 °C
GATCGAGCTCTCGATC ((((((....)))))) | -39.1 kcal/mol | 55.2 °C
GTGCCTGGAAACGGGTAC ((.((.(....).)).)) | -18.6 kcal/mol | 44 °C
GAAGAGGGAAACCTCCTC ((.((((....)))).)) | -14.9 kcal/mol | 26.4 °C
GATGTACGAAAGTAATC (((.(((....)))))) | -21.1 kcal/mol | 35.8 °C
GTGTCTTCGAAAGAACAC (((..(((....)))))) | -17.2 kcal/mol | 32.9 °C
GCGGAGCGAAAGCGCGGC ((.(.((....)).).)) | -15.3 kcal/mol | 58.6 °C
GCAACTCGAAAGAGCTGC (((.(((....))).))) | -46.6 kcal/mol | 52.3 °C
GGGCGCGAAAGCGTTCCC ((((((....)))..))) | -13.7 kcal/mol | 52.3 °C
GATCGCCACCGCGATC ((((((....)))))) | -40.2 kcal/mol | 67.1 °C
GAGGTGGGAAACCGCTTC ((.(.((....)).).)) | -19.1 kcal/mol | 50 °C
GATCACATCGTGATC ((((((...)))))) | -41 kcal/mol | 58.3 °C
GCGATGATCGC ((((...)))) | -22.3 kcal/mol | 46 °C

Sequence | folding enthalpy [1] | Tm [2]
GATCTGATTACAGATC ((((((....)))))) | -40.5 kcal/mol | 50 °C
GGTTCCGAAAGGATAACC ((((((....)))..))) | -20.5 kcal/mol | 43.5 °C
GCTAGGCGAAAGCTTCGC ((.(.((....)).).)) | -13.9 kcal/mol | 36.2 °C
GATCCCCCAAGGGATC ((((((....)))))) | -38.6 kcal/mol | 61.2 °C
GTAGCGGGAAACTGCTGC (.(((.(....).))).) | -22.6 kcal/mol | 44.2 °C
GTTATGAAAATAAC (((((....))))) | -16.9 kcal/mol | 38.6 °C
GGTGAAGGAAACTTTACC (((.(((....))).))) | -31.6 kcal/mol | 39 °C
GATATGGCGAAAGCCATC (((..(((....)))))) | -7.03 kcal/mol | 34.2 °C
GTGCACGGAAACGTACAC (((.(((....))).))) | -31.8 kcal/mol | 48.5 °C
GACCAAGGAAACCTGGTC (((((.(....).))))) | -33.4 kcal/mol | 47.2 °C
GAAGATCCGAAAGGATTC (((..(((....)))))) | -12.6 kcal/mol | 31.3 °C
GATCGTACAACGATC ((((((...)))))) | -37.4 kcal/mol | 56.5 °C
GTGTTCGGAAACGAATGC (..((((....))))..) | -24.9 kcal/mol | 42.1 °C
GTTTTAGCGAAAGCTAAC (((..(((....)))))) | -13.2 kcal/mol | 33 °C
GGGTACGGAAACGTGCCC (((.(((....))).))) | -53.5 kcal/mol | 60.1 °C
GCTGAGGGAAACCTCAAC (.(((((....))))).) | -18.9 kcal/mol | 36.6 °C
GACTTTGGAAACAGAGTC ((((.((....)).)))) | -31.1 kcal/mol | 38.1 °C
GCGCTGCGAAAGCCGAGC ((.(.((....)).).)) | -23.2 kcal/mol | 50.8 °C
GCGATGCCTCGC ((((....)))) | -20.5 kcal/mol | 50.4 °C
GCGGCCCCCGC ((((...)))) | -20.4 kcal/mol | 56.6 °C
GGGCAGCGAAAGCTCCCC (((.(((....))).))) | -18.3 kcal/mol | 56.3 °C
GATGCCGAAAGGCCGATC ((((((....)))..))) | -10.3 kcal/mol | 25.2 °C
GGCTAGTCGAAAGACGCC (((..(((....)))))) | -19.9 kcal/mol | 52.3 °C
GAGTGCGGAAACACACTC (((((.(....).))))) | -28.4 kcal/mol | 47.5 °C

Sequence | folding enthalpy [1] | Tm [2]
GGGAACGAAAGTTTGCCC ((((((....)))..))) | -20.8 kcal/mol | 31.8 °C
GCGAACGTCGC ((((...)))) | -18.8 kcal/mol | 45.8 °C
GGCTGCGAAAGCATGGCC ((((((....)))..))) | -31.8 kcal/mol | 54.6 °C
GGGATCGGAAACGATTCC ((.((((....)))).)) | -40.7 kcal/mol | 53.5 °C
GATCATGCGCATGATC ((((((....)))))) | -57.1 kcal/mol | 57.2 °C
GCGTAGTTACGC ((((....)))) | -22.4 kcal/mol | 54.4 °C
GTCAATCCGAAAGGAGAC (((..(((....)))))) | -20.3 kcal/mol | 32.5 °C
GCGGTTAACCGC ((((....)))) | -28.7 kcal/mol | 66.7 °C
GTGCGTGCGAAAGCACAC (((..(((....)))))) | -9.15 kcal/mol | 63.5 °C
GTGTCCGAAAGGAAGCAC ((((((....)))..))) | -19.2 kcal/mol | 38.6 °C
GACTTGGGAAACCAAGCC (.(((((....))))).) | -19.1 kcal/mol | 41.8 °C
GTGGATCGAAAGATTCAC (((.(((....))).))) | -38.2 kcal/mol | 53.8 °C
GCGAAATCGAAAGATCGC (((..(((....)))))) | -28.1 kcal/mol | 47.5 °C
GGGTACGAAAGTACGCCC ((((((....)))..))) | -13.3 kcal/mol | 46.1 °C
GCAAGCGAAAGCTATTGC ((((((....)))..))) | -17.5 kcal/mol | 42.8 °C
GCTGGGCGAAAGCCTGGC ((..(((....)))..)) | -24.5 kcal/mol | 60.9 °C
GGCTTAGGAAACTAAGCC (((((((....))))))) | -48.5 kcal/mol | 62.9 °C
GATCGAACACTCGATC ((((((....)))))) | -31 kcal/mol | 48.9 °C
GCGACTGTTCGC ((((....)))) | -22.5 kcal/mol | 47.8 °C
GTTCGGACGAAAGTCAAC (((..(((....)))))) | -9.64 kcal/mol | 29.1 °C
GATCCACCCTGGATC ((((((...)))))) | -33.8 kcal/mol | 51 °C
